Screens: PubChem BioAssay, several laboratories
Sampled rows, rich in hits. Any-hit rate of the full collection: about 2.2%.
STAT3 inh: IL-6 driven STAT3 reporter inhibitors, primary screen, U3A cells, luciferase, luminescence, MLSCN library; IL-6 STAT3-luciferase reporter; host cell line lacks STAT1; inhibition, % at 5.5 µM; hit rate 0.89% among 190,000; AID 862, 2007;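 active means inhibition above the mean inhibition across all screened compounds plus 3 SD, cut at about 44% in these data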;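 further: 0% = DMSO only wells and 100% = 100 µM nifuroxazide control wells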
PPC-1+TRAIL kill: compounds killing PPC-1 cancer cells with TRAIL present, primary screen, TRAIL potentiator project, ATPLite luminescence, uHTS; cell killing (% activity), % at 4 µM or 5 µM; hit rate 0.41% among 220,000; PPC-1 cells + TRAIL, ATPLite viability luminescence; AID 1443, 2008;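 active means cell killing above 50% in the first pass at 4 µM, then a duplicate retest at 5 µM averaging 50% or more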;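 further: plate controls were cells with TRAIL plus DMSO for no effect and medium-only wells lacking cells for full effect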
HSP90 refold inh: HSP90 inhibitors, primary screen, cell lysate, luminescence; inhibition, % at 5.6 µM; Rabbit reticulocyte lysate, luciferase refolding luminescence, 3 h; hit rate 0.91% among 290,000; Heat shock protein HSP 90 (rabbit reticulocyte lysate; luciferase refolding);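 active means inhibition above the screen-wide mean plus 3 SD, computed separately per campaign, cut at about 16% in these data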;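 further: 0% = DMSO wells and 100% = 60 µM geldanamycin wells; inhibitors lower the luminescence because luciferase stays unfolded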
FLuc stim CS: FLuc activators, initial screening, artefact control for FLuc-dependent activation tests, biochemical, ATPlite luminescence. ATPlite luciferase biochemical, 10 min; 0 = ATP-free wells, 1 = DMSO control. 200,000 tested, under 10 active. Luciferin 4-monooxygenase (Photinus pyralis), P08659. activation factor at 10 µM;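 active means luciferase activation factor, scaled between plate controls, of at least 2 with compound at 10 µM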
Target sequence (P08659 whole entry, looked up): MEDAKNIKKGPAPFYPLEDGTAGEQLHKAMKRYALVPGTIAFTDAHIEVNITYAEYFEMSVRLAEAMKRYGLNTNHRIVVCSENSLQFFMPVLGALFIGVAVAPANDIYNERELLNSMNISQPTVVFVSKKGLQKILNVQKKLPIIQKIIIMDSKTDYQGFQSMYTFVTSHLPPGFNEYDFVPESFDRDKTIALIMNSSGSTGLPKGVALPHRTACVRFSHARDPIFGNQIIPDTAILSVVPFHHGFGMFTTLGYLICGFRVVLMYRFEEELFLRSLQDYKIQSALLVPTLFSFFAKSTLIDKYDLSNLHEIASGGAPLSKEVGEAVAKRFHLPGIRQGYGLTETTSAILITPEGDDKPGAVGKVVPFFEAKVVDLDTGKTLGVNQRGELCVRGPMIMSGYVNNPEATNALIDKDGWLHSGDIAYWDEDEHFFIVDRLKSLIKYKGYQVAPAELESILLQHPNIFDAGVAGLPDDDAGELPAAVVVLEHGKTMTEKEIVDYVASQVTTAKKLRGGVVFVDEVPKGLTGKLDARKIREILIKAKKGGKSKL
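Assay system – cell-free luciferase reagent · Medium – PBS-based ATP solution · Dosing – test compounds dosed from 2 mM stocks in 100% DMSO · Timing – 10 min, room temperature · Technique – light output (luminescence) · Measure – luminescence gain marking luciferase activators · Controls – No-ATP low control, compound-free enzyme-plus-ATP high control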
FLuc inhib CS: firefly luciferase enzyme inhibitors, primary screen, artefact control for luciferase-based inhibitor screens, biochemical, luminescence, ATPLite; AID 1006, 2008; hit rate 1.5% among 200,000; 10 min; inhibition, % at 10 µM;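 active means inhibition above about 50% when tested at 10 µM, limit read from the data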
TRAIL sens C8: viability loss with TRAIL in NB7+C8 cells, primary screen, TRAIL sensitizer project, cell-based, ATPlite luminescence. inhibition (viability loss, TRAIL sensitization), % at 10 µM. hit rate 1% among 360,000. AID 624354, 2012;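 active means compounds causing at least 50% loss of cell viability in the single-dose screen, relative to plate controls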
Starred values were filed as active, the others as inactive; · = not tested or not shown.

SMILES	STAT3 inh	PPC-1+TRAIL kill	HSP90 refold inh	FLuc stim CS	FLuc inhib CS	TRAIL sens C8
CC1(Oc2cccc(C#N)c2)CCN(Cc2csc3ccccc23)C1 (configuration not stated)	·	·	·	·	·	-8.0
Cc1c(Cl)c([N+](=O)[O-])nn1CC(=O)NC(C)C1CC2CCC1C2 (configuration not stated)	7.2	-12.1	3.6	1.1	-6.4	4.3
CN(C)CCCn1cnc2c(c1=N)C(c1ccccc1)c1ccc3ccccc3c1O2 (configuration not stated)	·	·	0.7	·	·	70.5*
CC1(C)CC(=O)C2=C(C1)Nc1ccccc1NC2c1ccc(F)c(F)c1 (configuration not stated)	·	·	0.4	·	·	-3.3
O=C(Nn1c(SCc2cccc([N+](=O)[O-])c2)nc2ccccc2c1=O)c1ccccc1	-18.2	15.2	6.8	1	1.8	-0.3
C#CCN1C(=O)S/C(=C/C=C/c2ccc(N(C)C)cc2)C1=O	-0.3	23.3	21.0*	0.7	32.3	21.1
Nc1ccc(Cn2ccc3c4c(N)nc(N)nc4ccc32)cc1	·	·	·	·	·	73.9*
COc1ccc(-c2ccc3c(c2)S(=O)(=O)c2cccc(C(=O)NCCOc4ccccc4Cl)c2C3=O)cc1OC	·	·	·	·	·	76.2*
Cc1ccccc1NC(=O)c1ccc(N/N=C/c2ccccc2O)c([N+](=O)[O-])c1	0.7	11.5	3.7	1	-1.4	40.6
C#CCN(C[C@@H]1[C@@H](OC(=O)NCc2ccco2)[C@@H](OC(=O)NCc2ccco2)Cn2c(=O)ccc(=O)n21)S(=O)(=O)c1ccc(C)cc1	·	·	·	·	·	15.2
Nc1ncnc2c(C3OC(CO)C(O)C3O)scc12 (configuration not stated)	·	·	·	·	·	56.7*
O=C(CSc1nc(C2CC2)nc2ccccc12)N1c2ccccc2Sc2ccccc21	-18.0	12.7	2.9	1.1	-6.6	8.6
C#Cc1cccc(Nc2nc(NCc3ccccc3OC)nc3ccsc23)c1	·	·	·	·	·	45.6*
Cc1ccsc1/C=C1/C(=O)NN(c2ccccc2)C1=O	5.2	-10.3	-1.7	0.4	59.3*	7.5
COC(=O)C1=C(O)/C(=C\c2cc(C)n(-c3ccccc3F)c2C)N=C1C	7.8	·	2.5	0.4	63.8*	-3.8
CCOC(=O)c1c(C)[nH]c(C(=O)OCC(=O)Nc2ccc(Cl)cn2)c1C	·	·	·	·	·	-6.0
COc1cc(NC(=O)CSc2nc3[nH]c(=O)cc(O)c3s2)cc(OC)c1OC	·	·	·	·	·	-14.8
Cc1ccc2c(c1)N=C(c1ccccc1)CC(C(Cl)Cl)=N2	·	39.2	11.5	·	·	58.3*
CCc1ccc(/C=C2\SC(=S)N(CCCC(=O)N(CCO)c3ccccc3)C2=O)cc1	·	·	·	·	·	91.9*
Cn1c(-c2ccc(F)cc2)cnc1SCC(=O)N1CCCc2ccccc21	7.6	13.4	-1.4	1	1.7	-2.2
O=C(NN1CC(C(=O)OCc2ccccc2F)CC1=O)c1ccccc1 (configuration not stated)	·	·	-1.9	·	·	-8.1
CCOc1ccc(C(=O)Nc2cc(C)c3c(=O)oc4ccccc4c3n2)cc1	-0.8	15.9	-1.0	1	-2.2	56.3*
CSc1ccccc1NC(=O)C1(C)CCN1C(=O)Cc1ccc(-c2ccccc2)cc1 (configuration not stated)	·	·	·	·	·	5.1
C/C(=C\C(=O)c1ccccc1)Nc1ccc(O)cc1	6.5	2.2	8.4	0.7	27.1	-0.3
CCOC(=O)c1nn(-c2ccccc2)cc1O	·	18.0	-0.7	·	·	9.4
SMILES	STAT3 inh	PPC-1+TRAIL kill	HSP90 refold inh	FLuc stim CS	FLuc inhib CS	TRAIL sens C8
N/C(=N\OC(=O)c1ccccc1)C(C(=O)NOC(=O)c1ccccc1)C1CCCCC1 (configuration not stated)	·	·	·	·	·	90.8*
Cc1ccc(CC(=O)O/N=C(\N)c2ccccn2)cc1	·	·	1.9	·	·	1.2
O=C1CC(C(=O)Nc2ccccc2)S/C(=N\NC(=O)c2ccccc2Cl)N1 (configuration not stated)	5.6	·	-1.3	1.1	-7.5	-4.6
N/C(=N\OC(=O)c1ccco1)c1ccccc1	15.8	0.7	2.0	0.4	58.1*	-10.3
Cc1cccc(NC(=S)NCc2ccc3c(c2)OCO3)c1	2.7	27.5	-4.7	1.1	-7.2	-16.5
CN(/N=C/c1cccnc1)c1cnc2ccccc2n1	-60.2	10.4	2.5	0.5	50.9*	31.2
Cc1ccc(OCCC(=O)OCC(=O)NC(=O)NC2CCCCC2)cc1	·	·	·	·	·	14.7
O=C(N=C1c2ccccc2CN1c1ccc(F)c(Cl)c1)c1cccnc1Cl	6.6	-4.1	1.2	0.9	7.6	·
CC(C)(C)c1ccc(C(=O)O/N=C(\N)Cc2cccs2)cc1	·	·	·	·	·	94.2*
COc1cccc(Nc2nc(N)nc(CCl)n2)c1	·	16.1	-0.8	·	·	88.9*
COc1ccc(-c2cc3nc[nH]c(=O)c3s2)cc1	33.0	47.5	5.6	0.3	72.3*	60.7*
Cc1cc2ncc(-c3ccccc3)nc2cc1C	·	·	14.7	·	·	26.8
CCc1cc2c(COC(=O)CCNS(=O)(=O)c3cccc(C(F)(F)F)c3)cc(=O)oc2cc1O	·	·	·	·	·	53.9*
Cc1ccc(NC(=S)c2nc3ccccc3[nH]2)c(C)c1	12.9	38.0	2.2	0.2	84.8*	73.0*
C/C(=N/NC(=O)c1ccc(Br)o1)c1cccs1	·	·	-4.3	·	·	-2.6
COc1cccc(Nc2ncnc3ccccc23)c1	5.1	27.2	1.2	0.5	45.5	22.1
O=C(CSc1nnc(NC(=O)c2ccccc2)s1)NCc1ccco1	·	·	2.5	·	·	61.2*
O=C(NCCc1ccccn1)C(F)(F)C(F)(F)C(F)(F)C(F)(F)C(F)(F)C(F)F	5.5	14.5	-4.6	1	-2.6	-1.8
CC(C)C(=O)N1CCCC1(C)C(=O)Nc1ccc(-n2cncn2)cc1 (configuration not stated)	·	·	·	·	·	-1.4
O=C(O)CN1C(=O)/C(=C/C=C/c2ccccc2)SC1=S	9.2	33.0	0.0	0.2	79.1*	33.7
CCCCCCCCCCCCCCCC[N+](C)(C)CC	·	·	·	·	·	92.5*
O=C(Cc1ccc([N+](=O)[O-])cc1)N/N=C/c1cccnc1	·	·	·	·	·	19.4
Cc1ccc(C(=O)NNC(=O)c2ccco2)cc1	4.5	25.2	1.4	0.4	57.3*	26.8
COc1ccc(-n2c(SCC(=O)Nc3ccc(C(=O)O)cc3)nnc2-c2ccccc2)cc1OC	·	·	2.2	·	·	-15.1
Cc1nc2nc(-c3ccc(Cl)cc3)[nH]n2c(=O)c1C	20.2	40.4	1.6	0.3	66.3*	·
N#C/C(=C\c1ccc(OCc2ccc(C(=O)O)cc2)cc1)C(=O)N1CCOCC1	89.1*	6.1	72.6*	1	-1.3	21.6
CCOC(=O)c1ccccc1NC(=O)CSc1nnnn1C1CCCCC1	-1.7	2.6	1.0	1	-2.3	17.1
C/C(=N\NC(=O)c1cc(C)[nH]n1)c1cccs1	33.2	6.8	0.1	0.4	55.9*	18.3
COC(=O)c1ccc(/C=C/C(=O)OCC(=O)c2ccc[nH]2)cc1	·	·	·	·	·	-15.9
